Hits are enriched below; roughly 1.9% of the tested compounds scored in any of these assays.
CCR6 antag: blocks CCL20-driven beta-arrestin recruitment at human CCR6 | CHO-K1 CCR6 PathHunter beta-arrestin, luminescence, CCL20-stimulated | 340,000 compounds, 0.49% hits | inhibition, % at 20 µM | P51684 | AID 493098;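 active = compounds whose inhibition of the agonist-driven luminescence signal at 20 µM reaches about 50%, limit read from the data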;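 note: cells stimulated with CCL20 at 14 nM final; plate controls were DMSO with CCL20 for no effect and DMSO without agonist for full effect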
CXCR6 inh: blocks human CXCR6 beta-arrestin recruitment | 360,000 compounds, 0.36% hits | AID 602244 | CHO-K1 PathHunter CXCR6 beta-arrestin, luminescence | inhibition, % at 20 µM; in the data active = inhibition above about 34%, passing the limit was not always enough;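 note: antagonist mode with CXCL16 agonist at 10 nM final; 0% = 10 nM CXCL16 with DMSO and 100% = unstimulated wells without agonist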
Target sequence (O00574 whole entry, looked up): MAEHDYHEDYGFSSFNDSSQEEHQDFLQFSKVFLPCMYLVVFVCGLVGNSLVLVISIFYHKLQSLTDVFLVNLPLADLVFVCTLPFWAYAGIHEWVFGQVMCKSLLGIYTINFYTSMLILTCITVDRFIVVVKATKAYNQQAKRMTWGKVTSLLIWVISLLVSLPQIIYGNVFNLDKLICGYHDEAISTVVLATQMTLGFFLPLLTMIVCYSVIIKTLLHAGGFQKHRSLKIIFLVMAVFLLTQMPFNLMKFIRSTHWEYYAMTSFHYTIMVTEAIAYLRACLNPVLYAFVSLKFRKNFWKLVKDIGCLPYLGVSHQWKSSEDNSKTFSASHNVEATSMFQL
APJ ag: APJ receptor agonism; P35414; activation, % at 20 µM; AID 2520; CHO-K1 APJ PathHunter beta-arrestin, luminescence; 0% DMSO wells, 100% apelin; 330,000 compounds, 0.11% hits;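 active = activation more than six SD over the plate average, tested at 20 µM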;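 note: 0% = DMSO alone and 100% = apelin-13 at 10 nM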
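Test system: CHO-K1 APJ beta-arrestin complementation cell line | Compound: Single test compound dose, 20 µM final, 1% DMSO | Incubation: Compound 90 min 25 °C, reagent 1 h | Measured by: beta-gal luminescence | Read-out basis: APJ–arrestin association signal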
EBI2 block: blocks human EBI2 receptor beta-arrestin signaling | EBI2 beta-arrestin recruitment, luminescence, 7a,25-OHC stimulated | inhibition, % at 5 µM | P32249 | 360,000 compounds, 0.81% hits | AID 651636; in the data active = inhibition above about 38%;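 note: enzyme fragment complementation signal reports receptor beta-arrestin coupling in cells; 0% = agonist plus DMSO wells and 100% = wells without agonist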
TAG inh: reduces triacylglycerol accumulation in H9c2 cells; Nile Red lipid (TAG) fluorescence; cells loaded with 200 µM oleic acid; inhibition, % at 12.5 µM; 230,000 compounds, 0.66% hits;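 active = pattern-corrected inhibition of lipid staining of at least 50% with the nuclear-stain viability signal not falling by more than 50%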;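 note: 0% = DMSO wells and 100% = triacsin C control wells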
APJ antag: antagonists of human APJ apelin receptor. P35414. CHO-K1 APJ beta-arrestin complementation, luminescence. inhibition, % at 20 µM. 330,000 compounds, 0.32% hits. AID 2521;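 active = inhibition above about 40% at 20 µM, limit read from the data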;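 note: cells challenged with 10 nM apelin-13 agonist together with compound; plate controls were apelin-13 plus DMSO wells for no effect and DMSO wells lacking apelin-13 for full effect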
CXCR6 confirm: CXCR6 antagonism confirmation, single concentration; shares compounds with CXCR6 inh; CHO-K1 CXCR6 PathHunter beta-arrestin, luminescence; inhibition, % at 20 µM; 700 compounds, 65% hits;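 active = mean inhibition over four retests above 40%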;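 note: receptor stimulated with 10 nM CXCL16 agonist; beta-galactosidase fragment complementation upon beta-arrestin recruitment to receptor; plate controls were CXCL16 plus DMSO for no effect and DMSO without CXCL16 for full effect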
Starred values were filed as active, the others as inactive.

Screening O=C(/C=C/c1cccc(Cl)c1)NCc1cccs1 returned CCR6 antag -1, CXCR6 inh -1, APJ ag -2, EBI2 block 14 and APJ antag -14.
For NS(=O)(=O)c1ccc(CNC(=O)NC23CC4CC(CC(C4)C2)C3)cc1 the results were CCR6 antag -1, CXCR6 inh 61*, APJ ag -5, EBI2 block -10, APJ antag -15 and CXCR6 confirm 3.
COCCCn1c(N)c(-c2nc3ccccc3n2C)c2nc3ccccc3nc21 was read as CXCR6 inh 43*, APJ ag -8, EBI2 block 5, APJ antag 5 and CXCR6 confirm 65*.
`CN(C)CCCN(C(=O)CCc1ccccc1)c1nc2ccc(F)cc2s1` gave CCR6 antag 6, CXCR6 inh -6, APJ ag -2, EBI2 block 1 and APJ antag 6.
For Cn1cc(CNC(=O)C2CCCCC2)cn1 the results were CCR6 antag 2, CXCR6 inh 43*, APJ ag -6, EBI2 block 1, APJ antag -18 and CXCR6 confirm 7.
For O[C@H]1C[C@H](c2ccc(Cl)cc2)N(CC2CCCCC2)C[C@@H]1n1cc(-c2ccc(F)cc2)nn1 the results were CXCR6 inh -5, EBI2 block 1 and TAG inh 7.
Screening CC1=C(C)CC2C(C1)C(=O)c1ccc(Br)cc1S2(=O)=O (centres undefined) returned CCR6 antag 84*, CXCR6 inh 72*, APJ ag -13, EBI2 block 11, TAG inh -5, APJ antag 8 and CXCR6 confirm 41*.
`COc1ccc(/C=C(/C(=O)c2cccs2)N2C=CC=CC2=C(C#N)C#N)cc1` gave CCR6 antag 84*, CXCR6 inh 62*, EBI2 block 23 and CXCR6 confirm 57*.
Screening Cc1cccc(C)c1-n1nnnc1C(c1cccc2ccccc12)N1CCN(C/C=C/c2ccccc2)CC1 (centres undefined) returned CXCR6 inh 9 and EBI2 block 36.
Screening COc1ccccc1N1CN(S(=O)(=O)c2ccc(C)cc2)c2nc3ccccc3nc21 returned CCR6 antag 10, CXCR6 inh 4, APJ ag -2, EBI2 block 14, TAG inh -9 and APJ antag 8.
For O=C(Oc1c(Cl)cc(Cl)c2cccnc12)c1ccco1 the results were CXCR6 inh 45*, APJ ag -2, EBI2 block 27, APJ antag 2 and CXCR6 confirm 70*.
`Oc1c(Br)cc(Br)cc1C=NCc1ccccc1` gave CCR6 antag 21, CXCR6 inh 41*, APJ ag -4, EBI2 block 3, TAG inh 5, APJ antag 6 and CXCR6 confirm 51*.
For COc1cc(C(=O)NCC(c2ccco2)N2CCOCC2)cc(OC)c1OC (centres undefined) the results were CCR6 antag -5, CXCR6 inh -7, APJ ag 8, EBI2 block 3, TAG inh 6 and APJ antag 2.
Screening Cc1nc2cc(N=NC3=C(O)CCCC3=O)ccc2s1 returned CCR6 antag 21, CXCR6 inh 12, APJ ag -4, EBI2 block -3, TAG inh 17 and APJ antag 9.
`O=C(c1ccco1)N1CCN(Cc2cn[nH]c2-c2ccc(F)cc2F)CC1` gave CCR6 antag 5, CXCR6 inh 57*, APJ ag 3, EBI2 block -4, TAG inh 11, APJ antag 12 and CXCR6 confirm 12.
For Cc1ccc2c(Cl)cc(Cl)c(O)c2n1 the results were CCR6 antag 97*, CXCR6 inh 49*, EBI2 block 30, TAG inh 17 and CXCR6 confirm 70*.
`Cc1cc(C)n(C(C[N+](=O)[O-])c2ccc(Cl)cc2)n1` (centres undefined) gave CCR6 antag 20, CXCR6 inh 44*, APJ ag 4, EBI2 block -8, TAG inh 19, APJ antag -1 and CXCR6 confirm 19.
For CC(CNS(=O)(=O)c1ccc2c(c1)NC(=O)CCS2)c1ccccc1 (centres undefined) the results were CCR6 antag 13, CXCR6 inh -16, APJ ag -3, EBI2 block 7 and APJ antag 3.
Screening COCCN(C(=O)COC(=O)C1CC1C)c1c(N)n(Cc2ccccc2)c(=O)[nH]c1=O (centres undefined) returned CCR6 antag -2, CXCR6 inh 3, APJ ag -6, EBI2 block -2, TAG inh 16 and APJ antag 7.
Screening C/C(=N\Nc1nc2ccccc2[nH]1)c1ccccn1 returned CXCR6 inh 42*, APJ ag -7, EBI2 block 9, APJ antag 38 and CXCR6 confirm 70*.
Screening Cc1onc(-c2ccccc2)c1-c1nnc(-c2ccccc2C(F)(F)F)o1 returned CCR6 antag 1, CXCR6 inh 10, APJ ag -3, EBI2 block 4, TAG inh 13 and APJ antag 10.
CCC1=NN(C(=O)c2cccc([N+](=O)[O-])c2)C(O)(c2ccc(C)cc2)C1 (centres undefined) was read as CCR6 antag 66*, CXCR6 inh 48*, APJ ag -5, EBI2 block 2, APJ antag 37 and CXCR6 confirm 13.
`Cc1nn(C(=O)c2nn(C)cc2[N+](=O)[O-])c(C)c1Cl` gave CCR6 antag -4, CXCR6 inh -6, APJ ag -4, EBI2 block 2, TAG inh -1 and APJ antag -10.
For CCC(C)[C@H](NC(=O)N1CCN(c2cccc(C(F)(F)F)c2)CC1)C(=O)OC (some centres undefined) the results were CCR6 antag 7, CXCR6 inh 51*, APJ ag -1, EBI2 block -10, APJ antag 25 and CXCR6 confirm 10.
Screening CCn1c(CNC(=O)c2ccc(F)cc2)cc2ccccc21 returned CCR6 antag -8, CXCR6 inh 3, APJ ag -3, EBI2 block -2 and APJ antag -1.
C/C(=N\NC(=O)COc1ccc(C(C)(C)C)cc1)c1ccc(-n2ccnc2)cc1 was read as CCR6 antag -2, CXCR6 inh 73*, APJ ag -1, EBI2 block 12, TAG inh -2, APJ antag -31 and CXCR6 confirm 6.
`O=[N+]([O-])c1ccc(N/N=C/c2sc(N3CCOCC3)nc2-c2ccccc2)c(S(=O)(=O)Nc2ccccc2Cl)c1` gave CCR6 antag 58*, CXCR6 inh 54*, EBI2 block 15 and CXCR6 confirm 60*.
Screening O=C(NCc1nc2ccccc2[nH]1)C1=C[C@H](c2ccc(C(F)(F)F)cc2)C[C@H](OCCCCO)O1 returned CCR6 antag 13, CXCR6 inh 9, APJ ag -5, EBI2 block 15 and APJ antag -65.
